ChEMBL document CHEMBL2040841, “Design, synthesis and evaluation of triazole functionalized ring-fused 2-pyridones as antibacterial agents” (Eur J Med Chem, 2012)
Activity calls are given as the source filed them. The rule behind the calls is not given here.

Legend:
[1] = test system: Escherichia coli; assay: Antibacterial activity against uropathogenic Escherichia coli isolate UTI89 assessed as inhibition of biofilm formation at 200 uM after 24 hrs by crystal violet staining method; type: functional, organism-based
Method in brief: (§1)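 UTI89 grown overnight in LB at 37 °C, then diluted 1:1000 in LB under type-1 pili inducing conditions. Compounds were added at a constant DMSO level, and the plates were incubated 24 h in humid boxes at 26 °C. Wells were washed with water, air dried and stained with 1% crystal violet, and absorbance was read at 600 nm. Growth was monitored in separate plates. Triplicates were compared with DMSO-treated controls.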

[2] = test system: Escherichia coli; assay: Inhibition of type 1 pili formation in uropathogenic Escherichia coli isolate UTI89 assessed as inhibition of biofilm formation after 24 hrs by crystal violet staining method; type: functional, organism-based; conditions: isolate UTI89, 24 h; method in brief: as §1

EC50 [2] [µM] | SMILES | inhibition [1]
150 | Cn1cc(-c2sc3c(C4CC4)c(Cc4cccc5ccccc45)cc(=O)n3c2C(=O)O)nn1 | inactive
75 | Cc1ccc(Cn2cc(-c3c(Cc4cccc5ccccc45)cc(=O)n4c3SC[C@H]4C(=O)O)nn2)cc1 | –
100 | O=C(O)[C@@H]1CSc2c(-c3cn(Cc4ccccc4)nn3)c(Cc3cccc4ccccc34)cc(=O)n21 | –
35 | O=C(O)[C@@H]1CSc2c(-c3cn(Cc4ccc([N+](=O)[O-])cc4)nn3)c(Cc3cccc4ccccc34)c(Br)c(=O)n21 | –
> 200 | O=C(O)[C@@H]1CSc2c(-c3cn(CC4CC4)nn3)c(Cc3cccc4ccccc34)cc(=O)n21 | inactive
> 200 | O=C(O)[C@@H]1CSc2c(-c3cn(CC4CC4)nn3)c(Cc3cccc4ccccc34)c(Br)c(=O)n21 | inactive
> 200 | O=C(O)c1c(-c2c[nH]nn2)sc2c(-c3cccc(C(F)(F)F)c3)c(Cc3cccc4ccccc34)cc(=O)n12 | inactive
> 200 | O=C(O)[C@@H]1CSc2c(-c3cn([C@H](CO)Cc4ccccc4)nn3)c(Cc3cccc4ccccc34)cc(=O)n21 | inactive
50 | O=C(O)c1c(-c2cn(Cc3ccccc3)nn2)sc2c(-c3cccc(C(F)(F)F)c3)c(Cc3cccc4ccccc34)cc(=O)n12 | –
> 200 | Cn1cc(-c2c(Cc3cccc4ccccc34)cc(=O)n3c2SC[C@H]3C(=O)O)nn1 | inactive
> 200 | Cn1cc(-c2c(Cc3cccc4ccccc34)c(Br)c(=O)n3c2SC[C@H]3C(=O)O)nn1 | inactive
> 200 | CCn1cc(-c2c(Cc3cccc4ccccc34)c(Br)c(=O)n3c2SC[C@H]3C(=O)O)nn1 | inactive
150 | O=C(O)[C@@H]1CSc2c(-c3cn([C@H](CO)Cc4ccccc4)nn3)c(Cc3cccc4ccccc34)c(Br)c(=O)n21 | –
> 200 | CCn1cc(-c2c(Cc3cccc4ccccc34)cc(=O)n3c2SC[C@H]3C(=O)O)nn1 | inactive
> 200 | O=C(O)[C@@H]1CSc2c(-c3cn([C@@H]4OC[C@@H](O)[C@H](O)[C@H]4O)nn3)c(Cc3cccc4ccccc34)cc(=O)n21 | inactive
> 200 | O=C(O)c1c(-c2cn(Cc3ccccc3)nn2)sc2c(C3CC3)c(Cc3cccc4ccccc34)cc(=O)n12 | inactive
9 | Cn1cc(-c2sc3c(-c4cccc(C(F)(F)F)c4)c(Cc4cccc5ccccc45)cc(=O)n3c2C(=O)O)nn1 | –
> 200 | O=C(O)[C@@H]1CSc2c(-c3c[nH]nn3)c(Cc3cccc4ccccc34)c(Br)c(=O)n21 | inactive
75 | O=C(O)c1c(-c2c[nH]nn2)sc2c(C3CC3)c(Cc3cccc4ccccc34)cc(=O)n12 | –
> 200 | O=C(O)[C@@H]1CSc2c(-c3cn([C@@H]4OC[C@@H](O)[C@H](O)[C@H]4O)nn3)c(Cc3cccc4ccccc34)c(Br)c(=O)n21 | inactive
100 | O=C(O)[C@@H]1CSc2c(-c3cn(Cc4ccccc4)nn3)c(Cc3cccc4ccccc34)c(Br)c(=O)n21 | –
> 200 | Nc1ccc(Cn2cc(-c3c(Cc4cccc5ccccc45)cc(=O)n4c3SC[C@H]4C(=O)O)nn2)cc1 | inactive
200 | Cc1ccc(Cn2cc(-c3c(Cc4cccc5ccccc45)c(Br)c(=O)n4c3SC[C@H]4C(=O)O)nn2)cc1 | inactive
> 200 | O=C(O)[C@@H]1CSc2c(-c3c[nH]nn3)c(Cc3cccc4ccccc34)cc(=O)n21 | inactive
